Source: ChEMBL document CHEMBL1127480, “Evaluation of a vitamin-cloaking strategy for oligopeptide therapeutics: biotinylated HIV-1 protease inhibitors” (J Med Chem, 1994)
Activity calls are given as the source filed them. The rule behind the calls is not given here.

Key:
[1] = molecular target: Human immunodeficiency virus type 1 protease (Human immunodeficiency virus 1, UniProt Q72874); assay: In vitro inhibitory activity against […]
CV-1 [2] = assay: Inhibition of p24 expression was measured at 1 uM using vVK/CV-1 assay; format: functional, Cercopithecidae; conditions: Chlorocebus aethiops
[3] = Inhibition of p24 expression in HIVD34-infected PBMC assay on day 4 at concentration of 1 nM; format: functional; conditions: Homo sapiens, 96 h
[4] = Inhibition of p24 expression in HIVD34-infected PBMC assay on day 4 at concentration of 10 nM; format: functional; conditions: Homo sapiens, 96 h
[5] = Inhibition of viral RNA in PBMC assay on day 4 at concentration of 100 nM; format: functional; conditions: Homo sapiens, 96 h
[6] = Inhibition of viral RNA in HIVD34-infected PBMC assay on day 4 at concentration of 1 nM; format: functional; conditions: Homo sapiens, 96 h
Caco-2 [7] = assay: % control value in caco-2-cell monolayer; format: functional, Homo sapiens; design: concentration or dose not given beside the values
Outline: (§1)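 Caco-2 monolayers (passage 25) on Transwell inserts, equilibrated 30 min in HBSS with 25 mM glucose, 10 mM Hepes pH 7.35 at 37 °C. Apical side given 10 nM [3H]biotin alone or with 300 μM unlabeled biotin or conjugate (final MeOH 1–5%). Basolateral samples taken over time; [3H]mannitol integrity marker; Student's t-test; triplicate determinations.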

[8] = Inhibition of p24 expression in PBMC assay on day 4 at concentration of 100 nM; format: functional; conditions: Homo sapiens, 96 h
[9] = Inhibition of viral RNA in HIVD34-infected PBMC assay on day 4 at concentration of 10 nM; format: functional; conditions: Homo sapiens, 96 h
Caco-2 [10] = assay: Effect on the apical to basolateral transport of [3H]biotin in caco-2-cell monolayer; format: functional, Homo sapiens; outline: as §1
CV-1 [11] = assay: Inhibition of p24 expression was measured at 1 uM using vaccinia virus vVK/CV-1 assay; Inactive; format: functional, cell-based; conditions: Cercopithecidae
CV-1 [12] = assay: Inhibition of p24 expression was measured at 1 uM using vVK/CV-1 assay; Inactive; format: functional, cell-based; conditions: Cercopithecidae
[13] = p24 expression was measured by PBMC assay on day 4 at concentration of 10 nM; format: functional; conditions: Homo sapiens, 96 h
[14] = p24 expression was measured by PBMC assay on day 4 at concentration of 1 nM; format: functional; conditions: Homo sapiens, 96 h
[15] = Inhibition of p24 expression in HIVD34-infected PBMC assay on day 4 at concentration of 40 nM; format: functional; conditions: Homo sapiens, 96 h
[16] = Inhibition of p24 expression in HIVD34-infected PBMC assay on day 4 at concentration of 4 nM; format: functional; conditions: Homo sapiens, 96 h
[17] = Inhibition of viral RNA in HIVD34-infected PBMC assay on day 4 at concentration of 4 nM; format: functional; conditions: Homo sapiens, 96 h
[18] = Inhibition of viral RNA in HIVD34-infected PBMC assay on day 4 at concentration of 40 nM; format: functional; conditions: Homo sapiens, 96 h
[19] = Inhibition of p24 expression in HIVD34-infected PBMC assay on day 4 at concentration of 100 nM; format: functional; conditions: Homo sapiens, 96 h
[20] = Inhibition of viral RNA in HIVD34-infected PBMC assay on day 4 at a concentration of 100 nM; format: functional; conditions: Homo sapiens, 96 h

Row | SMILES | Ki [1] [nM] | inhibition at 1 µM (CV-1 [2]) [%] | Control (Caco-2 [7]) [%] | Transport (Caco-2 [10]) | further results
1 | CC[C@@H](C)[C@H](NC(=O)[C@H](C(C)C)[C@@H](O)[C@H](O)[C@H](CC1CCCCC1)NC(=O)c1ccccc1SCCCCC[C@@H]1SCC2NC(=O)NC21)C(=O)NCc1ccccn1 (some centres undefined) | 53 | – | – | – | –
2 | CC[C@@H](C)[C@H](NC(=O)[C@H](C(C)C)[C@@H](O)[C@H](O)[C@H](CC1CCCCC1)NC(=O)[C@@H](NC(=O)CCCC[C@H]1SC[C@H]2NC(=O)NC21)C(C)C)C(=O)NCc1ccccn1 (some centres undefined) | < 4 | 26 | 122 | 22.7 pM min-1 (mg of protein)-1 | inhibition at 0.001 µM [3]: 7%; inhibition at 0.01 µM [4]: 11%; inhibition at 0.1 µM [5]: 69%; inhibition at 0.001 µM [6]: 18%; inhibition at 0.1 µM [8]: 89%; inhibition at 0.01 µM [9]: 22%
3 | CC[C@@H](C)[C@@H](CNC(=O)CCCC[C@@H]1SC[C@@H]2NC(=O)NC21)NC(=O)[C@H](C(C)C)[C@@H](O)[C@H](O)[C@H](CC1CCCCC1)NC(=O)c1ccccc1OCCOc1ccccc1 (some centres undefined) | > 100 | – | – | – | inhibition (CV-1 [11]): inactive
4 | O=C(O)CCCC[C@@H]1SC[C@@H]2NC(=O)N[C@@H]21 [BIOTIN] | – | – | 0 | 0 pM min-1 (mg of protein)-1 | –
5 | CC[C@@H](C)[C@H](NC(=O)[C@H](C(C)C)[C@@H](O)[C@H](O)[C@H](CC1CCCCC1)NC(=O)CCCC[C@@H]1SCC2NC(=O)N[C@@H]21)C(=O)NCc1ccccn1 (some centres undefined) | 45 | 9 | 129 | 24.1 pM min-1 (mg of protein)-1 | –
6 | CC[C@@H](C)[C@H](NC(=O)[C@H](C(C)C)[C@@H](O)[C@H](O)[C@H](CC1CCCCC1)NC(=O)c1ccccc1SCCCCC[C@@H]1SCC2NC(=O)NC21)C(=O)NCCc1scnc1C (some centres undefined) | 4 | 34 | – | – | –
7 | CC[C@@H](C)[C@H](NC(=O)[C@H](C(C)C)[C@@H](O)[C@H](O)[C@H](CC1CCCCC1)NC(=O)CCCC[C@@H]1SCC2NC(=O)NC21)C(=O)NCCc1scnc1C (some centres undefined) | 130 | 15 | – | – | –
8 | CC[C@@H](C)[C@H](NC(=O)[C@H](C(C)C)[C@@H](O)[C@H](O)[C@H](CC1CCCCC1)NC(=O)CCCCCNC(=O)CCCC[C@@H]1SCC2NC(=O)N[C@@H]21)C(=O)NCc1ccccn1 (some centres undefined) | 20 | – | 111 | 20.6 pM min-1 (mg of protein)-1 | inhibition (CV-1 [12]): inactive
9 | CC[C@@H](C)[C@H](NC(=O)[C@H](C(C)C)[C@@H](O)[C@H](O)[C@H](CC1CCCCC1)NC(=O)c1ccccc1OCCCCC[C@@H]1SC[C@H]2NC(=O)N[C@@H]12)C(=O)NCc1ccccn1 | 10 | 24 | 85 | 15.8 pM min-1 (mg of protein)-1 | inhibition at 0.01 µM [13]: 5%; inhibition at 0.1 µM [5]: 17%; inhibition at 0.001 µM [6]: 15%; inhibition at 0.1 µM [8]: 83%; inhibition at 0.01 µM [9]: 10%; inhibition at 0.001 µM [14]: 2%
10 | Cc1cn([C@H]2C[C@H](N=[N+]=[N-])[C@@H](CO)O2)c(=O)[nH]c1=O [ZIDOVUDINE] | – | – | – | – | inhibition at 0.04 µM [15]: 81%; inhibition at 0.004 µM [16]: 2%; inhibition at 0.004 µM [17]: 0%; inhibition at 0.04 µM [18]: 90%
11 | CC[C@H](C)[C@H](NC(=O)[C@H](C(C)C)[C@@H](O)[C@H](O)[C@H](CC1CCCCC1)NC(=O)[C@H](Cc1c[nH]cn1)NC(=O)COc1cccc2ccccc12)C(=O)NCc1ccccn1 | < 1 | > 80 | – | – | inhibition at 0.1 µM [19]: 95%; inhibition at 0.001 µM [3]: 38%; inhibition at 0.01 µM [4]: 82%; inhibition at 0.1 µM [20]: 98%; inhibition at 0.001 µM [6]: 30%; inhibition at 0.01 µM [9]: 80%
